Screening data from PubChem.
Jurkat viability: cytotoxicity toward Jurkat T cells, primary screen, cytotoxicity control, cell-based, Jurkat E6.1, 60K MLSMR library; Jurkat E6.1 viability, ATP luminescence, 48 h; inhibition, % at 4 µM; actives 1.2% (n = 56,000); AID 463, 2006;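 active means inhibition above the mean inhibition of all tested compounds plus 3 SD, cut at about 28% in these data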
HUVEC prolif 384: inhibitors of HUVEC proliferation, primary screen, cell-based, 384-well. viability, % at 10 µM (by protocol). actives 1.1% (n = 86,000). CellTiter-Glo luminescence, 72 h; active compounds read low;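 active means viability at or below 30%; inactive means viability above 30%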;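 further: 100% = median luminescence of DMSO-only cell control wells on each plate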
Lung fibro prol: antiproliferative effect on LL 47 fibroblasts – human, LL 47 cells, CellTiter-Glo luminescence, primary screen. LL 47 human lung fibroblast viability, ATP luminescence; active compounds read low. viability, % at 10 µM. actives 1.1% (n = 85,000);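 active means viability at or below 50% in the single dose screen; inactive means viability above 50%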;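 further: compound exposure lasted 72 h before the ATP readout; 100% = median luminescence of untreated cell-only wells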
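Assay system: human lung fibroblast line LL 47, low passage. Input: 1,150 fibroblasts seeded per well. Times: overnight cell rest, 72 h compound treatment at 37 °C. Evaluation: % viability of median cell-only signal. Technique: luminescent ATP detection, CellTiter-Glo. Control set: cell-only wells, no compound.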
E coli WT exp: growth inhibitors of wild-type E. coli, primary screen, strain BW25113, expanded library, OD600 | OD600 absorbance | growth inhibition, % at 100 µM | actives 0.15% (n = 98,000) | AID 710, 2007;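 active means growth inhibition above about 50% at one test dose, limit read from the data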;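 further: growth measured after 20 h incubation at 37 °C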
H69AR growth 86K: proliferation blockers of H69AR lung cancer cells, primary screen, cell-based, human, 86K library. H69AR lung tumor viability, ATP luminescence, 72 h; active compounds read low. AID 598, 2007. actives 6% (n = 85,000). viability, % at 10 µM;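 active means viability at or below 40%; inactive means viability above 40%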;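 further: multidrug resistant small cell line overexpressing MRP-1 efflux transporter; 100% = mean luminescence of untreated control wells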
Ecoli tolC: growth inhibitors of E. coli tolC mutant, primary screen, strain BW25113 ΔtolC::kan, 384-well. OD615. growth inhibition, % at 10 µM (by protocol). actives 2.2% (n = 65,000);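 active means growth inhibition at or above a cutoff equal to the mean over every tested compound plus 3 SD, cut at about 60% in these data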;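 further: growth measured after 20 h incubation at 37 °C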
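Test system – E. coli BW25113 ΔtolC::kan, tolC deletion mutant strain · Detection – OD at 615 nm · Buffer or medium – LB with kanamycin 50 µg/mL · Times – 20 h compound exposure of bacteria at 37 °C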
Numbers without * were called inactive; · = not tested or not shown. Most compounds without a hit are left out; they make up all but 6.4% or so of the library.

SMILES	Jurkat viability	HUVEC prolif 384	Lung fibro prol	E coli WT exp	H69AR growth 86K	Ecoli tolC
CC(=O)Oc1ccccc1N1C(=O)c2ccc(C(=O)O)cc2C1=O	5.8	87.8	94.5	-4.0	99.0	-13.1
COc1ccc(N(CC(=O)Nc2cccc(N(C)S(C)(=O)=O)c2)S(C)(=O)=O)cc1OC	13.3	96.6	95.2	-2.0	98.8	-13.3
COc1cc(OC)c(NC2c3ccccc3C(=O)N2c2cc(C)ccn2)cc1Cl (centres undefined)	2.8	97.4	98.7	-8.0	74.0	21.8
CCCC(=O)n1nc(-c2ccc(OC)cc2)nc1N	-3.9	87.7	97.3	5.0	97.4	-0.7
Cc1cc(C(=O)CN2CC(C)OC(C)C2)c(C)n1-c1ccccc1 (centres undefined)	8.0	94.7	96.3	3.0	90.6	1.6
O=Nc1c2nc3ccccc3n(O)c-2c2ccccc12	-0.6	86.2	·	2.0	52.4	87.1*
COC(=O)Cn1c(C)nc2ccccc21	·	97.0	110.1	1.0	86.0	·
CCCCOc1ccccc1C1C(C(=O)OC)=CN(CC)C=C1C(=O)OC	0.7	91.5	85.2	-14.0	89.3	11.8
Cc1ccc2nc(-c3cccc(NC(=O)c4ccco4)c3)[nH]c2c1	4.7	59.9	·	5.0	21.2*	4.8
CCOc1ccc(-c2nc(=S)[nH][nH]2)cc1	1.6	91.7	101.7	1.0	39.8*	-3.4
CCOc1ccccc1NC(=O)NC1(C(=O)N2CCN3CCCC3C2)CCCCC1 (centres undefined)	-1.0	92.1	101.2	1.0	93.8	-2.6
CCc1ccc(-c2nc(CN3CCCC(C(=O)NCCc4ccc(OC)c(OC)c4)C3)c(C)o2)cc1 (centres undefined)	3.0	60.2	78.4	7.0	37.3*	28.0
Cc1ccc2c(c1)c1ncnc(N3CCOCC3)c1n2C	-3.6	84.7	93.3	-2.0	45.8	12.4
Cn1c(NC(=O)c2ccccc2NC(=O)C(C)(C)C)nc2ccccc21	0.3	74.3	79.2	-1.0	61.6	99.4*
Cc1sc2nc(SCC(=O)NCc3ccco3)n(C)c(=O)c2c1C	5.0	83.5	100.1	-8.0	89.8	-0.3
Cc1nn(-c2ccc(Cl)cc2)c2[nH]c(=O)c(CNCc3ccc4c(c3)OCO4)cc12	-3.5	81.7	88.4	3.0	32.5*	45.1
CCOC(=O)C(C(=O)Nc1ccccc1)C1CCCCC1 (centres undefined)	0.1	85.4	82.9	2.0	90.6	3.0
Cn1cccc1C(=O)Nc1nc(-c2ccccn2)cs1	17.8	56.5	60.1	19.0	35.3*	90.1*
Cc1cc2c(=O)n(Cc3ccco3)c(SCC(=O)N3CCCc4ccccc43)nc2s1	0.4	78.1	89.3	-14.0	62.3	43.5
Cc1oc(-c2ccc(Cl)cc2)nc1CN1CCCC(C(=O)N2CCc3ccccc32)C1 (centres undefined)	-5.2	56.8	·	·	70.9	11.2
CCOc1ccc2[nH]c(=O)c(CN(Cc3ccccc3OC)C(=O)c3ccccc3)cc2c1	·	51.7	50.9	-15.0	27.0*	·
CSc1ccc2nnc(-c3cccc(F)c3)n2n1	-6.4	·	·	13.0	·	9.4
CCOC(=O)CSc1nc2ccc(C)cc2cc1C#N	·	106.0	106.3	4.0	81.7	·
O=c1c2cccc3c(N4CCOCC4)ccc(c32)c2nc3ccccc3n12	8.2	49.6	92.8	·	28.0*	-18.1
Clc1ccc(-c2ccc(-c3nn4c(-c5ccco5)nnc4s3)o2)cc1	-1.4	83.4	89.3	·	26.3*	-13.6
SMILES	Jurkat viability	HUVEC prolif 384	Lung fibro prol	E coli WT exp	H69AR growth 86K	Ecoli tolC
O=C(O)C1C2C=CC(O2)C1C(=O)Nc1ccc(S(=O)(=O)Nc2ccccc2)cc1 (centres undefined)	-4.8	92.1	108.2	4.0	95.6	9.5
Nc1nc(CN2CCN(c3cccc(Cl)c3)CC2)nc(N2CCCc3ccccc32)n1	-10.4	58.8	95.6	-6.0	82.2	100.0*
CC(=O)Oc1ccc(N(C(C)=O)S(=O)(=O)c2cccs2)c2ccccc12	·	4.0*	111.7	4.0	1.4*	·
CCCn1c2ccccc2c2nnc(SC(CC)C(=O)Nc3cc(C)on3)nc21 (centres undefined)	·	106.4	109.6	·	31.8*	·
Cc1ccc(-n2ncc3c(=O)[nH]c(SCC(=O)N4CCN(c5ccccc5)CC4)nc32)cc1	3.1	98.3	98.2	·	58.9	-23.8
CCCCCNC(=O)CCc1ccccc1	·	100.0	103.8	·	100.2	·
CCCCOC(=O)Cn1c2ccc(OC)cc2c2nc3ccccc3nc21	·	68.1	70.8	-3.0	28.4*	·
CCOc1ccc(-c2cc(C(=O)O)c3ccccc3n2)c(OCC)c1	36.9*	82.8	96.2	·	88.6	-0.3
COCCNC(=O)NC1(C(F)(F)F)Oc2ccc(Cl)cc2O1 (centres undefined)	·	57.2	62.9	-11.0	33.9*	-7.9
CCn1c(=O)c(=O)[nH]c2cc(C(=O)NC3CCCc4ccccc43)ccc21 (centres undefined)	·	66.1	68.9	4.0	32.0*	11.9
C=CCn1c(SCC(=O)NC(=O)NCc2ccco2)nc2sc(CC)cc2c1=O	-4.4	89.5	47.7*	-17.0	28.4*	-9.9
O=C(N/N=C/c1ccccc1Cl)c1cccc(F)c1	·	·	·	2.0	·	·
CN(Cc1ccccc1)S(=O)(=O)c1ccc(C(=O)Nc2nnc(C3CC3)o2)cc1	100.3*	·	·	-1.0	·	99.7*
COC(=O)c1cc(-c2ccc(Br)cc2)on1	4.0	93.3	99.7	2.0	105.0	-10.9
Cc1ccccc1-n1nc2c(c1NC(=O)c1cc3ccccc3oc1=O)CS(=O)(=O)C2	·	91.8	88.2	-8.0	4.2*	-9.4
Clc1ccccc1-c1nnc2sc(-c3ccncc3)nn12	-3.6	99.9	101.4	-6.0	87.2	-15.5
Cc1c(C(=O)NCCc2ccccc2)oc2ccc(S(=O)(=O)N3CCC4(CC3)OCCO4)cc12	·	89.5	98.7	-11.0	71.8	26.2
CCOC(=O)c1nc(S(C)(=O)=O)ncc1Cl	100.3*	77.8	65.4	29.0	1.6*	-2.2
Cc1ccc2oc3c(c(=O)c2c1)C(c1cccc(Br)c1)N(Cc1ccco1)C3=O (centres undefined)	-8.3	55.6	10.5*	-4.0	3.1*	-14.3
c1ccc(-c2nc(N3CCNCC3)nc3ccccc23)cc1	·	63.5	87.5	14.0	4.4*	·
Nc1ccc(-c2nc3ccc(-c4nc5ccccc5o4)cc3[nH]2)cc1	-2.6	·	·	-6.0	·	32.6
CC(C)(C)c1nn(-c2ccccc2)c2[nH]c(=O)c(CNc3ccc4c(c3)OCCO4)cc12	·	52.7	92.0	-12.0	101.1	·
